Data: ChEMBL document CHEMBL3046238, “Synthesis and biological activity evaluation of 1,2,3-thiadiazole derivatives as potential elicitors with highly systemic acquired resistance” (2009)
The source made the active and inactive calls. The rule behind the calls is not given here.

Experiments:
Assay type in all cases: functional
[1] = tested on: Cytospora mali; assay: Antifungal activity against Valsa mali assessed as growth inhibition at 50 ug/mL measured after 2 days post dose; conditions: for inhibition of growth at 50 µg/mL: 48 h, read-out: GI
[2] = tested on: Alternaria mali; assay: Antifungal activity against Alternaria mali assessed as growth inhibition at 50 ug/mL measured after 2 days post dose; conditions: 48 h, read-out: GI
[3] = tested on: Sclerotinia sclerotiorum; assay: Antifungal activity against Sclerotinia sclerotiorum assessed as growth inhibition at 50 ug/mL measured after 2 days post dose; conditions: for inhibition of growth at 50 µg/mL: 48 h, read-out: GI
[4] = tested on: Botrytis cinerea; assay: Antifungal activity against Botryotinia fuckeliana assessed as growth inhibition at 50 ug/mL measured after 2 days post dose; conditions: for inhibition of growth at 50 µg/mL: 48 h, read-out: GI
[5] = tested on: Puccinia triticina; assay: Antifungal activity against Puccinia triticina inoculated on 500 ug/mL compound pre-treated wheat plants with 3 to 5 leaves assessed as growth inhibition
In short: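 Healthy wheat plants at the 3-5 leaf stage were sprayed with compound (500 μg/mL) and then inoculated with spores. Inhibition percentage was calculated against the corresponding spore stack.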

[6] = tested on: Alternaria solani; assay: Antifungal activity against Alternaria solani assessed as growth inhibition at 50 ug/mL measured after 2 days post dose; conditions: 48 h, read-out: GI
[7] = tested on: Fusarium oxysporum f. sp. vasinfectum; assay: Antifungal activity against Fusarium oxysporum f. sp. vasinfectum assessed as growth inhibition at 50 ug/mL measured after 2 days post dose; conditions: for inhibition of growth at 50 µg/mL: 48 h, read-out: GI
[8] = tested on: Alternaria kikuchiana; assay: Antifungal activity against Alternaria kikuchiana assessed as growth inhibition at 50 ug/mL measured after 2 days post dose; conditions: 48 h, read-out: GI
[9] = tested on: Colletotrichum gloeosporioides; assay: Antifungal activity against Glomerella cingulata assessed as growth inhibition at 50 ug/mL measured after 2 days post dose; conditions: for inhibition of growth at 50 µg/mL: 48 h, read-out: GI
[10] = tested on: Colletotrichum lagenaria; assay: Antifungal activity against Colletotrichum lagenaria assessed as growth inhibition at 50 ug/mL measured after 2 days post dose; conditions: 48 h, read-out: GI
[11] = tested on: Ustilaginoidea virens; assay: Antifungal activity against Villosiclava virens assessed as growth inhibition at 50 ug/mL measured after 2 days post dose; conditions: for inhibition of growth at 50 µg/mL: 48 h, read-out: GI
[12] = tested on: Fusarium graminearum; assay: Antifungal activity against Fusarium graminearum assessed as growth inhibition at 50 ug/mL measured after 2 days post dose; conditions: 48 h, read-out: GI
In short: (§1)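 Compound stock at 500 μg/mL in DMF, diluted with sterile water in the dish and mixed into potato dextrose agar before setting. A 4 mm diameter fungal plug is placed on the plate and cultured at 24-26 °C. Colony diameter is measured after 2 days.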

[13] = tested on: Phomopsis asparagi; assay: Antifungal activity against Phomopsis asparagi assessed as growth inhibition at 50 ug/mL measured after 2 days post dose; conditions: for inhibition of growth at 50 µg/mL: 48 h, read-out: GI
[14] = tested on: Mycosphaerella arachidis; assay: Antifungal activity against Mycosphaerella arachidis assessed as growth inhibition at 50 ug/mL measured after 2 days post dose; conditions: 48 h, read-out: GI
[15] = tested on: Fusarium oxysporum; assay: Antifungal activity against Fusarium oxysporum assessed as growth inhibition at 50 ug/mL measured after 2 days post dose; conditions: 48 h, read-out: GI
[16] = tested on: Fusarium fujikuroi; assay: Antifungal activity against Fusarium fujikuroi assessed as growth inhibition at 50 ug/mL measured after 2 days post dose; conditions: 48 h, read-out: GI
[17] = tested on: Tobacco mosaic virus; assay: Induction of systemic acquired resistance against Tobacco mosaic virus (TMV) in tobacco plants exposed to 50 ug/mL compound through leaf spray followed by 7 days culture under green house conditions assessed as inhibition of viral growth in leaves infected with Tobacco mosaic virus (TMV) measured 72 hr post viral infection by half-leaf juice rubbing method; design: scale not given: the % may be the effect or the level left
In short: (§2)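 Tobacco plants received compound by leaf spray or by soil irrigation, with double-distilled water as CK. Newly grown leaves were then rub-inoculated with TMV (5.88×10-2 μg/mL), and plants were kept at 25 °C for 72 h. Lesions on inoculated leaves were counted. Inhibition = (CK−A)/CK×100 from mean lesion numbers versus control.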

[18] = tested on: Tobacco mosaic virus; assay: Induction of systemic acquired resistance against Tobacco mosaic virus (TMV) in tobacco plants exposed to 500 ug/mL compound through leaf spray followed by 7 days culture under green house conditions assessed as inhibition of viral growth in leaves infected with Tobacco mosaic virus (TMV) measured 72 hr post viral infection by half-leaf juice rubbing method; design: scale not given: the % may be the effect or the level left; in short: as §2
[19] = tested on: Ceratobasidium cereale; assay: Antifungal activity against Ceratobasidium cereale assessed as growth inhibition at 50 ug/mL measured after 2 days post dose
[20] = tested on: Botryosphaeria berengeriana; assay: Antifungal activity against Botryosphaeria berengeriana assessed as growth inhibition at 50 ug/mL measured after 2 days post dose
[21] = tested on: Phytophthora infestans; assay: Antifungal activity against Phytophthora infestans assessed as growth inhibition at 50 ug/mL measured after 2 days post dose; in short: as §1
[22] = tested on: Rhizoctonia solani; assay: Antifungal activity against Rhizoctonia solani assessed as growth inhibition at 50 ug/mL measured after 2 days post dose
[23] = tested on: Tobacco mosaic virus; assay: In vivo antiviral activity against Tobacco mosaic virus (TMV) infected tobacco leaves exposed to 500 ug/mL for 20 min assessed as inhibition of viral growth measured 72 hr post compound treatment compound by half-leaf juice rubbing method
In short: (§3)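 Half-leaf method on tobacco. A fresh leaf from a plant at the 5-6 leaf age was rub-inoculated with TMV (5.88×10-2 μg/mL) and cut along the main vein. One half was immersed in compound solution and the other in double-distilled water, each for 20 min. Halves were kept at 25 °C and 100% humidity for 72 h, then lesions were counted. Three replicates were run. Inhibition = (CK−A)/CK×100 from mean lesion numbers.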

[24] = tested on: Tobacco mosaic virus; assay: Antiviral activity against Tobacco mosaic virus (TMV) infected tobacco leaves exposed to 500 ug/mL for 20 min assessed as inhibition of viral growth measured 72 hr post compound treatment compound by half-leaf juice rubbing method; in short: as §3
[25] = tested on: Tobacco mosaic virus; assay: Induction of systemic acquired resistance against Tobacco mosaic virus (TMV) in tobacco plants exposed to 500 ug/mL compound through irrigation based soil treatment followed by 7 days culture under green house conditions assessed as inhibition of viral growth in leaves infected with Tobacco mosaic virus (TMV) measured 72 hr post viral infection by half-leaf juice rubbing method; design: scale not given: the % may be the effect or the level left; in short: as §2

| SMILES | inhibition of growth at 50 µg/mL [2] | growth inhibition (GI) [5] | inhibition of growth at 50 µg/mL [6] | inhibition of growth at 50 µg/mL [8] | inhibition of growth at 50 µg/mL [10] | inhibition of growth at 50 µg/mL [12] | inhibition of growth at 50 µg/mL [14] | inhibition of growth at 50 µg/mL [15] | inhibition of growth at 50 µg/mL [16] | Activity [17] | Activity [18] | inhibition of growth at 50 µg/mL [1] | inhibition of growth at 50 µg/mL [3] | inhibition of growth at 50 µg/mL [4] | inhibition of growth at 50 µg/mL [7] | inhibition of growth at 50 µg/mL [9] | inhibition of growth at 50 µg/mL [11] | inhibition of growth at 50 µg/mL [13] | also measured |
| --- | --- | --- | --- | --- | --- | --- | --- | --- | --- | --- | --- | --- | --- | --- | --- | --- | --- | --- | --- |
| Cc1csc(NC(=O)c2snnc2C)n1 | 50% | inactive | 35.7% | 17.6% | 17.6% | 7.1% | 29.4% | 15% | 64.3% | 81% | 70% |  |  |  |  |  |  |  | growth inhibition (GI) [1]: inactive; growth inhibition (GI) [3]: inactive; growth inhibition (GI) [4]: inactive; growth inhibition (GI) [7]: inactive; growth inhibition (GI) [9]: inactive; growth inhibition (GI) [11]: inactive; growth inhibition (GI) [13]: inactive |
| COc1ccc(-c2nnc(-c3snnc3C)o2)cc1 | 37.9% | 0% | 17.6% |  |  | 37.9% | 17.6% | 0% | 0% | 78% | 80% | 47.2% | 23.5% | 31% | 0% | 29.4% | 29.4% |  | inhibition of growth at 50 µg/mL ([19]; 48 h, read-out: GI): 31%; inhibition of growth at 50 µg/mL ([20]; 48 h, read-out: GI): 33.3%; growth inhibition (GI) [21]: inactive; inhibition of growth at 50 µg/mL ([22]; 48 h, read-out: GI): 0% |
| Cc1ccc(NC(=O)c2snnc2C)cc1Cl [TIADINIL] | 32.1% | 40% | 0% | 0% | 22.8% | 25% | 13.6% | 12.5% | 0% | 63% | 40% | 3.6% | 34.4% | 23.9% | 5.3% | 51.6% | 12% | 60% | growth inhibition (GI) [19]: inactive; growth inhibition (GI) [20]: inactive; growth inhibition (GI) [21]: inactive; growth inhibition (GI) [22]: inactive; growth inhibition (GI) [23]: 0%; growth inhibition (GI) [24]: 0% |
| O=C1NCNC(=O)N1 |  |  |  |  |  |  |  |  |  |  | 5% |  |  |  |  |  |  |  | Activity [25]: 8%; growth inhibition (GI) [23]: 42%; growth inhibition (GI) [24]: 49% |
| Cc1nnsc1C(=O)Nc1nc(-c2ccc([N+](=O)[O-])cc2)cs1 | 24.1% | inactive | 20% | 0% | 17.6% | 37.5% | 35.7% | 13.3% | 5.3% |  | 0% | 26.1% | 11.1% |  | 14.3% | 8% |  |  | growth inhibition (GI) [4]: inactive; growth inhibition (GI) [11]: inactive; growth inhibition (GI) [13]: inactive |
| Cc1nnsc1C(=O)Nc1nc(-c2ccc(Cl)cc2)cs1 | 15% | 0% | 0% | 0% | 13.3% | 18.8% | 29.4% | 46.7% | 64.3% |  | 40% | 88.9% | 61.5% | 12% | 40% | 68.4% | 11.1% | 37.5% |  |
| Cc1nnsc1C(=O)Nc1nc(-c2ccccc2)cs1 | 10% | 0% | 15.8% | 37.5% | 6.7% | 18.8% | 14.3% | 13.3% | 64.3% | 74% | 70% | 22.2% | 47.3% | 8.3% | 40% | 15.8% | 55.6% | 6.3% |  |
| CCc1sc(NC(=O)c2snnc2C)nc1-c1ccc(Cl)cc1Cl | 35% | 0% | 33.3% | 37.5% | 26.7% | 25% | 14.3% | 13.3% | 64.3% |  | 0% | 44.4% | 61.5% | 40% | 20% | 20.1% | 33.3% | 12.5% |  |
